Measured values: paper PMC2225614 (The Journal of General Physiology, 2001)
Residue numbers refer to the chain shown, from its start. Read-outs that look alike come from different tables or passages of the source.

How the values were obtained:
[1] = target: T1, CHM25 (RETα with H420 substituted with an asparagine) (Bos taurus, UniProt Q00194, H420Q); assay: Genistein inhibition of closed chimeric channel CHM25; format: biochemical, bovine/rat; conditions: genistein applied on closed channels
T1 sequence (Q00194 1-690 H420Q): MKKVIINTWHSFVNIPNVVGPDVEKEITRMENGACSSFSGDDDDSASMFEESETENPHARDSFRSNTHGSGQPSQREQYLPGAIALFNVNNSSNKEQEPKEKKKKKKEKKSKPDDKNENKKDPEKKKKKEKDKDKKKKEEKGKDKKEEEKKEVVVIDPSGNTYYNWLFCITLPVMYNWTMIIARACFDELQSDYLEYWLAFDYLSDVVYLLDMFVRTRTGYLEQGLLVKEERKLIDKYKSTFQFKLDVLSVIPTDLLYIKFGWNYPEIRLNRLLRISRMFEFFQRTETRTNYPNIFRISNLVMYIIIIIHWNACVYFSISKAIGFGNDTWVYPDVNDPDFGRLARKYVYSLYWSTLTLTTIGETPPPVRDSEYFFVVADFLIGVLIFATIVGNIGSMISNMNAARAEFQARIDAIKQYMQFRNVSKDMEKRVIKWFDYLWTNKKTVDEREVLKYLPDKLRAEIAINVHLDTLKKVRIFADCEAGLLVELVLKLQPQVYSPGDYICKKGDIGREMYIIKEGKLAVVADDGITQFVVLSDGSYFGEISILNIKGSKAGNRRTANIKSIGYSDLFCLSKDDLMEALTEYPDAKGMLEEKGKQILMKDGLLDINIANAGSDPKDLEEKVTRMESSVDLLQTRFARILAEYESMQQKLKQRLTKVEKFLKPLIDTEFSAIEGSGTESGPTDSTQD
Outline: (§1)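 Chimeric RETα/OLFα channels were expressed in Xenopus oocytes (50 nl of 50 ng/μl RNA, 2–7 d), and the vitelline membrane was removed. Inside-out patches were bathed in symmetrical 115 mM NaCl, 5 mM EGTA, 1 mM EDTA, 5 mM HEPES, pH 7.5, held at −75 mV. Test compound was preapplied 1 min to closed channels, then saturating 2 mM cGMP; residual current normalized to Imax.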

[2] = system: CHM17 (RETα with the OLFα cyclic nucleotide–binding domain); assay: Genistein inhibition of closed chimeric channel CHM17; format: biochemical, bovine/rat; conditions: closed channels
Outline: as §1

[3] = system: CHM 30 (converse substitution in OLFα background); assay: Genistein inhibition of closed chimeric channel CHM 30; format: biochemical, bovine/rat; conditions: closed channels
[4] = target: T2, α-subunit of the bovine retinal rod CNG channel (RETα) (Bos taurus, UniProt Q00194); format: biochemical; conditions: for Ki: Ki (apparent affinity)
T2 sequence (Q00194 1-690): T1 sequence (Q00194 1-690 H420Q) with Q420H
Outline: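 RETα was expressed in oocytes from 50 nl of 50 ng/μl RNA. Inside-out patches were held at −75 mV in symmetrical NaCl/EGTA/EDTA/HEPES, pH 7.5, with solution exchange within 50 ms. Current was normalized to Imax: residual current after 1 min preexposure then 2 mM cGMP, or steady-state current with compound added during 2 mM cGMP. Ki and Hill coefficient came from a modified Hill fit; τa from single-exponential fits; mean ± SEM.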

[5] = system: CHM12 (RETα except for mid-S1 through S4); assay: Genistein inhibition of closed chimeric channel CHM12; format: biochemical, bovine/rat; conditions: closed channels
Outline: as §1

[6] = system: CHM 14 (OLFα except for mid-S1 through S4); assay: Genistein inhibition of closed chimeric channel CHM 14; format: biochemical, bovine/rat; conditions: closed channels
Outline: as §1

O=c1c(-c2ccc(O)cc2)coc2cc(O)cc(O)c12 [genistein]
genistein inhibition [1]: complete inhibition | genistein inhibition [2]: complete inhibition | genistein inhibition [3]: neither substitution introduced genistein inhibition | Ki ([4]; closed channels): 4.3 ± 0.9 µM | Ki ([4]; fully activated channels (saturating cGMP)): 84.1 ± 6.8 µM | Hill coefficient of genistein inhibition ([4]; closed channels): 1.97 ± 0.08 | dissociation of genistein–PTK from closed channels (time) ([4]; closed channels): > 1 min | residual current, of maximal current ([4]; closed channels pretreated with Ni^2+ and genistein for 1 min): 32.1 ± 3.4% | residual current, of maximal current ([4]; closed channels pretreated with genistein alone): 1.3 ± 0.8% | association time constant (τa) ([4]; closed channels, 10 μM genistein): 9.1 ± 0.4 s | association time constant (τa) ([4]; closed channels, 25 μM genistein): 8.9 ± 0.6 s | association time constant (τa) ([4]; closed channels, 100 μM genistein): 8.6 ± 0.7 s | dissociation time constant ([4]; closed channels, first of two exponentials, 1-s cGMP puffs every 15 s): 66 s | dissociation time constant ([4]; closed channels, second of two exponentials, 1-s cGMP puffs every 15 s): 808 s | association time constant (τa) ([4]; closed channels, single exponential fit, Fig. 2 A, 100 μM genistein): 9.3 s | Hill coefficient of genistein inhibition ([4]; fully activated channels): 1.02 ± 0.03 | association time constant (τa) ([4]; fully activated channels, 25 μM genistein): 12.1 ± 0.6 s | association time constant (τa) ([4]; fully activated channels, 100 μM genistein): 12.6 ± 0.7 s | association time constant (τa) ([4]; fully activated channels, 250 μM genistein): 12.6 ± 0.9 s | association time constant (τa) ([4]; fully activated channels, single exponential fit, Fig. 2 B): 13.1 s | dissociation time constant ([4]; fully activated channels, single exponential, after 1 min preexposure): 14.4 s | efficacy of genistein inhibition ([4]; fully activated channels, steady-state current in saturating cGMP): 65 ± 6% | change in cGMP sensitivity ([4]; genistein applied on fully activated channels): fourfold decrease | inhibition at 100 µM ([4]; read-out: inhibition of macroscopic current): 41% | fraction of steady-state current from channels devoid of genistein–PTK ([4]; saturating cGMP plus genistein, Fig. 3 B protocol): < 60% | genistein inhibition [5]: fully inhibited | genistein inhibition [6]: not inhibited
